Activity calls are given as the source filed them. The rule behind the calls is not given here.
What was measured:
[1] = Cytotoxicity against human HeLa cells; format: cell-based; details: read-out: TC50 (the source's name)
In short: (§1)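 Cytotoxicity measured on confluent Vero and HeLa cells, given as 50% cytotoxic concentration; solubility limit in assay medium 100 µM.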

[2] = Cytotoxicity against african green monkey Vero cells; format: cell-based; details: chlorocebus sabaeus, read-out: TC50 (the source's name); in short: as §1
[3] = test system: rhinovirus B86; test: Antiviral activity against Human rhinovirus 86 infected in african green monkey Vero cells assessed as inhibition of virus-induced cytopathic effect after 3 days by MTS-based CPE reduction assay; format: functional, organism-based; details: Rhinovirus B, 72 h
In short: (§2)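 Confluent cells infected with 100 CCID50 virus; 2 h adsorption at 37°C (35°C for rhinovirus), then inoculum removed and serial compound dilutions added. Incubated 3 days at 37°C until full CPE in virus controls. MTS/PMS added for 2 h, OD498 read; % CPE from cell and virus controls; EC50 as 50% protection, by logarithmic interpolation. Mean of ≥3 independent experiments.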

[4] = test system: rhinovirus B14; test: Antiviral activity against Human rhinovirus 14 infected in african green monkey Vero cells assessed as inhibition of virus-induced cytopathic effect after 3 days by MTS-based CPE reduction assay; format: functional, organism-based; details: Rhinovirus B, 72 h; in short: as §2
[5] = test system: rhinovirus A15; test: Antiviral activity against Human rhinovirus 15 infected in african green monkey Vero cells assessed as inhibition of virus-induced cytopathic effect after 3 days by MTS-based CPE reduction assay; format: functional, organism-based; details: Rhinovirus A, 72 h; in short: as §2
[6] = test system: Coxsackievirus B3; test: Antiviral activity against Human coxsackievirus B3 harboring nonstructural protein 3A V45A mutant infected in african green monkey Vero cells assessed as inhibition of virus-induced cytopathic effect after 3 days by plaque assay; format: functional, organism-based; details: Enterovirus B, 72 h
[7] = test system: Coxsackievirus B3; test: Antiviral activity against Human coxsackievirus B3 harboring nonstructural protein 3A I8T mutant infected in african green monkey Vero cells assessed as inhibition of virus-induced cytopathic effect after 3 days by plaque assay; format: functional, organism-based; details: Enterovirus B, 72 h
[8] = test system: rhinovirus A89; test: Antiviral activity against Human rhinovirus 89 infected in african green monkey Vero cells assessed as inhibition of virus-induced cytopathic effect after 3 days by MTS-based CPE reduction assay; format: functional, organism-based; details: Rhinovirus A, 72 h; in short: as §2
[9] = test system: Poliovirus 1; test: Antiviral activity against Human poliovirus 1 strain Sabin infected in african green monkey Vero cells assessed as inhibition of virus-induced cytopathic effect after 3 days by MTS-based CPE reduction assay; format: functional, cell-based; details: Enterovirus C, 72 h
In short: (§3)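 Confluent cells infected with 100 CCID50 virus, adsorbed 2 h at 37°C, then virus removed and serial compound dilutions added (DMSO stocks diluted in MEM with 2% FBS). Incubated 3 days at 37°C until full CPE in virus controls. Viability read by MTS/PMS, OD498 after 2 h. EC50 by logarithmic interpolation of % CPE protection. Mean of at least three independent experiments.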

[10] = Antiviral activity against Human coxsackievirus A21 (strain Coe) infected in african green monkey Vero cells assessed as inhibition of virus-induced cytopathic effect after 3 days by MTS-based CPE reduction assay; format: functional, cell-based; details: Enterovirus C, 72 h; in short: as §3
[11] = test system: rhinovirus B70; test: Antiviral activity against Human rhinovirus 70 infected in african green monkey Vero cells assessed as inhibition of virus-induced cytopathic effect after 3 days by MTS-based CPE reduction assay; format: functional, organism-based; details: Rhinovirus B, 72 h; in short: as §2
[12] = test system: Coxsackievirus B3; test: Antiviral activity against Human coxsackievirus B3 harboring nonstructural protein 3A H57Y mutant infected in african green monkey Vero cells assessed as inhibition of virus-induced cytopathic effect after 3 days by plaque assay; format: functional, organism-based; details: Enterovirus B, 72 h
[13] = test system: Coxsackievirus B3; test: Antiviral activity against Human coxsackievirus B3 harboring wild type nonstructural protein 3A infected in african green monkey Vero cells assessed as inhibition of virus-induced cytopathic effect after 3 days by plaque assay; format: functional, organism-based; details: Enterovirus B, 72 h
[14] = test system: Coxsackievirus B3; test: Antiviral activity against Human coxsackievirus B3 harboring nonstructural protein 3A I54F mutant infected in african green monkey Vero cells assessed as inhibition of virus-induced cytopathic effect after 3 days by plaque assay; format: functional, organism-based; details: Enterovirus B, 72 h
[15] = Antiviral activity against Human coxsackievirus A16 (strain G-10) A16 infected in african green monkey Vero cells assessed as inhibition of virus-induced cytopathic effect after 3 days by MTS-based CPE reduction assay; format: functional, cell-based; details: Enterovirus A, 72 h; in short: as §2
[16] = Antiviral activity against Coxsackievirus B3 (strain Nancy) infected in african green monkey Vero cells assessed as inhibition of virus-induced cytopathic effect after 3 days by MTS-based CPE reduction assay; format: functional, cell-based; details: Enterovirus B, 72 h; in short: as §2
[17] = test system: Poliovirus 3; test: Antiviral activity against Human poliovirus 3 strain Sabin infected in african green monkey Vero cells assessed as inhibition of virus-induced cytopathic effect after 3 days by MTS-based CPE reduction assay; format: functional, organism-based; details: Enterovirus C, 72 h; in short: as §3
[18] = test system: rhinovirus A85; test: Antiviral activity against Human rhinovirus 85 infected in african green monkey Vero cells assessed as inhibition of virus-induced cytopathic effect after 3 days by MTS-based CPE reduction assay; format: functional, organism-based; details: Rhinovirus A, 72 h; in short: as §2
[19] = test system: rhinovirus A45; test: Antiviral activity against Human rhinovirus 45 infected in african green monkey Vero cells assessed as inhibition of virus-induced cytopathic effect after 3 days by MTS-based CPE reduction assay; format: functional, organism-based; details: Rhinovirus A, 72 h; in short: as §2
[20] = Antiviral activity against Human enterovirus 71 (strain BRCR) infected in african green monkey Vero cells assessed as inhibition of virus-induced cytopathic effect after 3 days by MTS-based CPE reduction assay; format: functional, cell-based; details: Enterovirus A, 72 h; in short: as §2
[21] = Antiviral activity against Human rhinovirus 42 infected in african green monkey Vero cells assessed as inhibition of virus-induced cytopathic effect after 3 days by MTS-based CPE reduction assay; format: functional, cell-based; details: Rhinovirus B, 72 h; in short: as §2
[22] = test system: rhinovirus A29; test: Antiviral activity against Human rhinovirus 29 infected in african green monkey Vero cells assessed as inhibition of virus-induced cytopathic effect after 3 days by MTS-based CPE reduction assay; format: functional, organism-based; details: Rhinovirus A, 72 h; in short: as §2
[23] = test system: rhinovirus A39; test: Antiviral activity against Human rhinovirus 39 infected in african green monkey Vero cells assessed as inhibition of virus-induced cytopathic effect after 3 days by MTS-based CPE reduction assay; format: functional, organism-based; details: Rhinovirus A, 72 h; in short: as §2
[24] = test system: rhinovirus B72; test: Antiviral activity against Human rhinovirus 72 infected in african green monkey Vero cells assessed as inhibition of virus-induced cytopathic effect after 3 days by MTS-based CPE reduction assay; format: functional, organism-based; details: Rhinovirus B, 72 h; in short: as §2
[25] = test system: Poliovirus 2; test: Antiviral activity against Human poliovirus 2 Sabin infected in african green monkey Vero cells assessed as inhibition of virus-induced cytopathic effect after 3 days by MTS-based CPE reduction assay; format: functional, organism-based; details: Enterovirus C, 72 h; in short: as §3
[26] = test system: rhinovirus A2; test: Antiviral activity against Human rhinovirus 2 infected in african green monkey Vero cells assessed as inhibition of virus-induced cytopathic effect after 3 days by MTS-based CPE reduction assay; format: functional, organism-based; details: Rhinovirus A, 72 h; in short: as §2
[27] = test system: rhinovirus A41; test: Antiviral activity against Human rhinovirus 41 infected in african green monkey Vero cells assessed as inhibition of virus-induced cytopathic effect after 3 days by MTS-based CPE reduction assay; format: functional, organism-based; details: Rhinovirus A, 72 h; in short: as §2
[28] = test system: rhinovirus A63; test: Antiviral activity against Human rhinovirus 63 infected in african green monkey Vero cells assessed as inhibition of virus-induced cytopathic effect after 3 days by MTS-based CPE reduction assay; format: functional, organism-based; details: Rhinovirus A, 72 h; in short: as §2
[29] = test system: rhinovirus A9; test: Antiviral activity against Human rhinovirus 9 infected in african green monkey Vero cells assessed as inhibition of virus-induced cytopathic effect after 3 days by MTS-based CPE reduction assay; format: functional, organism-based; details: Rhinovirus A, 72 h; in short: as §2
[30] = test system: Coxsackievirus B3 (strain Nancy); test: Antiviral activity against Coxsackievirus B3 (strain Nancy) infected in buffalo green monkey cells assessed as inhibition of viral RNA accumulation at 25 uM by luciferase reporter gene assay; format: functional, cell-based
In short: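 BGM cells transfected with RNA from SalI-linearized CVB3 subgenomic replicon with luciferase replacing P1, with or without 25 µM compound. At set times post-transfection, cells washed with PBS, lysed, and luciferase measured as relative light units. Averages ± SD of three independent experiments.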

[31] = test system: Coxsackievirus B3 (strain Nancy); test: Antiviral activity against Coxsackievirus B3 (strain Nancy) infected in buffalo green monkey cells assessed as inhibition of viral RNA accumulation at 2 mM by luciferase reporter gene assay; format: functional, cell-based
[32] = test system: Vero; test: Antiviral activity against Coxsackievirus B3 (strain Nancy) infected in african green monkey Vero cells assessed as inhibition of virus-induced cytopathic effect after 3 days by plaque assay; format: functional, cell-based
In short: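 Confluent Vero cells infected with CVB3 for 2 h at 37°C with gentle shaking, washed twice with PBS, then overlaid with 0.4% agar with or without compound. After 3-4 days, fixed with 4% formaldehyde, agar removed, Giemsa-stained and plaques counted. Read at day 3 post-infection; averages ± SD of three independent experiments.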

[33] = test system: Coxsackievirus B3; test: Inhibition of viral polyprotein processing in Coxsackievirus B3 (strain Nancy) infected in buffalo green monkey cells at 25 uM by SDS PAGE assay; format: functional, cell-based
In short: (§4)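 Confluent BGM cells infected with CVB3 at MOI 50. At 5 h, methionine starvation for 30 min, then 30-min [35S]Met pulse with or without 25 µM compound. At 6 h, lysed in Tris-HCl pH 7.4/NaCl/EDTA/NP-40/0.05% SDS buffer; translation products resolved by SDS-PAGE. Three independent experiments.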

[34] = test system: Vero; test: Antiviral activity against Coxsackievirus B3 (strain Nancy) infected in african green monkey Vero cells assessed as inhibition viral replication at 25 uM administered at 1 hr interval starting at 3 hrs after viral infection; format: functional, cell-based
In short: (§5)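 Confluent Vero cells infected with 10⁴ CCID50 CVB3, 1 h adsorption at 37°C, inoculum replaced with medium. Compound (final 25 µM) added at 1-h intervals, starting 1 h before infection. At 8 h post-infection, supernatant and intracellular RNA collected and viral RNA quantified by one-step TaqMan qRT-PCR against a synthetic transcript standard curve; normalized to 0-h point; two independent experiments.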

[35] = test system: Vero; test: Antiviral activity against Coxsackievirus B3 (strain Nancy) infected in african green monkey Vero cells assessed as inhibition viral replication at 25 uM administered at 1 hr interval starting at 1 hr before viral infection measured within first 3 hrs postinfection; format: functional, cell-based; in short: as §5
[36] = test system: Coxsackievirus B3; test: Inhibition of viral polyprotein synthesis in Coxsackievirus B3 (strain Nancy) infected in buffalo green monkey cells at 25 uM by SDS PAGE assay; format: functional, cell-based; in short: as §4

| SMILES | EC50 [3] [nM] | EC50 [4] [nM] | EC50 [5] [nM] | EC50 [6] [nM] | EC50 [7] [nM] | EC50 [8] [nM] | EC50 [9] [nM] | EC50 [10] [nM] | EC50 [11] [nM] | EC50 [12] [nM] | EC50 [13] [nM] | EC50 [14] [nM] | EC50 [15] [nM] | EC50 [16] [nM] | EC50 [17] [nM] | EC50 [18] [nM] | EC50 [19] [nM] | EC50 [20] [nM] | EC50 [21] [nM] | EC50 [22] [nM] | other results |
| --- | --- | --- | --- | --- | --- | --- | --- | --- | --- | --- | --- | --- | --- | --- | --- | --- | --- | --- | --- | --- | --- |
| C[C@@H](NC(=O)c1cccc(-c2c[nH]c(-c3cc4ccccc4cn3)n2)c1)c1ccc(F)cc1 |  |  |  |  |  |  |  |  |  |  |  |  |  |  |  |  |  |  |  |  | CC50 [1]: > 100000 nM; CC50 [2]: > 100000 nM |
| CC(C)S(=O)(=O)n1c(N)nc2ccc(/C(=N/O)c3ccccc3)cc21 [ENVIROXIME] | 140 | 110 | 42 | 1500 | 700 | 100 | 190 | 480 | 110 | 1700 | 500 | 1800 | 120 | 1900 | 40 | 33 | 250 | 150 | 110 | 29 | EC50 [23]: 28 nM; EC50 [24]: 720 nM; EC50 [25]: 60 nM; EC50 [26]: 26 nM; EC50 [27]: 27 nM; EC50 [28]: 27 nM; EC50 [29]: 38 nM |
| Fc1cccc(F)c1C1SCc2nc3cc(C(F)(F)F)ccc3n21 (stereo not drawn) |  |  |  | 3600 | 2900 |  |  |  |  | 3400 | 2900 | 3700 |  |  |  |  |  |  |  |  |  |
| C[C@@H](NC(=O)c1cccc(-c2cnc(-c3cc4ccccc4cn3)[nH]2)c1)c1ccc(F)cc1 | > 50000 | > 50000 | > 50000 | 17700 | 6000 | > 50000 | 510 | 5340 | > 50000 | 15300 | 1900 | 19800 | 850 | 1200 | 270 | 1220 | 990 | > 60000 | > 50000 | 770 | inhibition [30]: Active; inhibition [31]: Active; inhibition [32]: Dose-dependent effect; inhibition [33]: inactive; inhibition [34]: inactive; inhibition [35]: Active; EC50 [23]: 650 nM; EC50 [24]: > 50000 nM; EC50 [25]: 580 nM; EC50 [26]: 800 nM; inhibition [36]: inactive; EC50 [27]: > 50000 nM; EC50 [28]: 91 nM; EC50 [29]: > 50000 nM |

— ChEMBL document CHEMBL1649184, “Mutations in the nonstructural protein 3A confer resistance to the novel enterovirus replication inhibitor TTP-8307” (Antimicrob Agents Chemother, 2009)
